Experimental data reported in ChEMBL document CHEMBL3526048, “In vitro metabolism of rivoglitazone, a novel peroxisome proliferator-activated receptor γ agonist, in rat, monkey, and human liver microsomes and freshly isolated hepatocytes” (Drug Metab Dispos, 2011).

How the values were obtained:
[1] = Drug metabolism in human hepatocytes assessed as formation of 3-(4-((6-methoxy-1-methyl-1H-benzo[d]imidazol-2-yl)methoxy)phenyl)-2-(methylsulfinyl)propanamide at 30 uM after 3 hrs by radio-HPLC/LC-MS/MS analysis in presence of NADPH-generating system/SAM; type: ADME, cell-based, Hepatocyte
[2] = target: T1, UDP-glucuronosyltransferase 2B15 (Homo sapiens, UniProt P54855); assay: Activity of human UGT2B15 expressed in microsomes isolated from baculovirus infected insect cell assessed as enzyme-mediated (2S,3S,4S,5R,6R)-3,4,5-trihydroxy-6-(5-(4-((6-methoxy-1-methyl-1H-benzo[d]imidazol-2-yl)methoxy)benzyl)-2,4-dioxothiazolidin-3-yl)tetrahydro-2H-pyran-2-carboxylic acid formation at 20 uM after 4 hrs by radio-HPLC/LC-MS/MS analysis in presence of UDPGA; type: ADME
T1 sequence (P54855 whole entry): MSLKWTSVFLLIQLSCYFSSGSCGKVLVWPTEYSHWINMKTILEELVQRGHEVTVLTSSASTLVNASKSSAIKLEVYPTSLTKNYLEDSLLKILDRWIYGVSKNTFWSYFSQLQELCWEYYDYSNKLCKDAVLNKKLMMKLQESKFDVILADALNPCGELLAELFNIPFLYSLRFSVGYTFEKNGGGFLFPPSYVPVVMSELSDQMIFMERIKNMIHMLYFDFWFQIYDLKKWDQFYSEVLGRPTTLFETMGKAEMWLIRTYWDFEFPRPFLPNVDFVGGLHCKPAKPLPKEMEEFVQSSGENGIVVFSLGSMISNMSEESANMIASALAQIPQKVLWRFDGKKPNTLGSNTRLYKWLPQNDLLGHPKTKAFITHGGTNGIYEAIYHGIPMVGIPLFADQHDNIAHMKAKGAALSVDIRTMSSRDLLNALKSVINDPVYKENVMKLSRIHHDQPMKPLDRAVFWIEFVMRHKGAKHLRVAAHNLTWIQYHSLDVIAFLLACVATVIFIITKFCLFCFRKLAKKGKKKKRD

Cytochrome P450 3A4 = Cytochrome P450 3A4 (Homo sapiens, UniProt P08684); assay: Activity of human CYP3A4 expressed in microsomes isolated from baculovirus infected insect cell assessed as enzyme-mediated 5-hydroxy-5-(4-((6-methoxy-1-methyl-1H-benzo[d]imidazol-2-yl)methoxy)benzyl)thiazolidine-2,4-dione formation at 20 uM after 2 hrs by radio-HPLC/LC-MS/MS analysis in presence of NADPH-generating system and NADPH-generating system/SAM; type: ADME
Chain of Cytochrome P450 3A4 (P08684 whole entry): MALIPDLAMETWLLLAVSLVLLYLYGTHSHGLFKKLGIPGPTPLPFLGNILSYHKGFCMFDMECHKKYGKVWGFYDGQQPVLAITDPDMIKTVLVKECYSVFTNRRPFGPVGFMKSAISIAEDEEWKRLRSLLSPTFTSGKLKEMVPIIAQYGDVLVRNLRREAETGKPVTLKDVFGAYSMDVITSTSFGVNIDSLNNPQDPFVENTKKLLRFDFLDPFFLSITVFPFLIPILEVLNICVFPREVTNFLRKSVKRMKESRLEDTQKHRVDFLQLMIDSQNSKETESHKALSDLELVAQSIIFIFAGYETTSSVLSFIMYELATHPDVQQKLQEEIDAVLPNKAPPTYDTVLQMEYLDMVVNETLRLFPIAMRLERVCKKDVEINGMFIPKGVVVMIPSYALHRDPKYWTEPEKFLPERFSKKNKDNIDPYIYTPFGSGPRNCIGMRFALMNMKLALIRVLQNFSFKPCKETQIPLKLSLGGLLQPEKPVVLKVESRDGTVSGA

Liver microsome = assay: Drug metabolism in human liver microsomes assessed as formation of 2-((4-((2,4-dioxothiazolidin-5-yl)methyl)phenoxy)methyl)-1-methyl-1H-benzo[d]imidazol-6-yl hydrogen sulfate at 20 uM by radio-HPLC/LC-MS/MS analysis; type: ADME
Cytochrome P450 2D6 = Cytochrome P450 2D6 (Homo sapiens, UniProt P10635); assay: Activity of human CYP2D6 expressed in microsomes isolated from baculovirus infected insect cell assessed as enzyme-mediated 5-(4-((6-hydroxy-1-methyl-1H-benzo[d]imidazol-2-yl)methoxy)benzyl)thiazolidine-2,4-dione formation at 20 uM after 2 hrs by radio-HPLC/LC-MS/MS analysis in presence of NADPH-generating system and NADPH-generating system/SAM; type: ADME
Chain of Cytochrome P450 2D6 (P10635 whole entry): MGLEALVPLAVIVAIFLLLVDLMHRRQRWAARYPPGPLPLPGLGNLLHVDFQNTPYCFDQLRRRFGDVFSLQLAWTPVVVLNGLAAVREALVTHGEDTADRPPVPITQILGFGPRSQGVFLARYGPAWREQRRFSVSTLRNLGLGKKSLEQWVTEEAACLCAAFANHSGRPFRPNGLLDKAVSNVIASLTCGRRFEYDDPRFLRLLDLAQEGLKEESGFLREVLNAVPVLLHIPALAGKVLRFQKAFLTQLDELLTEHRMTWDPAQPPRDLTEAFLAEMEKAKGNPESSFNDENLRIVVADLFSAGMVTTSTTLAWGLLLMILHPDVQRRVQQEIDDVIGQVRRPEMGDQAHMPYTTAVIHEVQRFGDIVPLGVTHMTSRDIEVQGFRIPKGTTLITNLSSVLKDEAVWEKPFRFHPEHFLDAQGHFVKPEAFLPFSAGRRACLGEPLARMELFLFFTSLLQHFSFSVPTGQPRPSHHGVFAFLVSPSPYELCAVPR

Cytochrome P450 1A2 = target: T2, Cytochrome P450 1A2 (Homo sapiens, UniProt P05177); assay: Activity of human CYP1A2 expressed in microsomes isolated from baculovirus infected insect cell assessed as enzyme-mediated 2-amino-3-((1-carboxy-2-(4-((6-methoxy-1-methyl-1H-benzo[d]imidazol-2-yl)methoxy)phenyl)ethyl)disulfanyl)propanoic acid formation at 20 uM after 2 hrs by radio-HPLC/LC-MS/MS analysis; type: ADME
T2 sequence (P05177 whole entry): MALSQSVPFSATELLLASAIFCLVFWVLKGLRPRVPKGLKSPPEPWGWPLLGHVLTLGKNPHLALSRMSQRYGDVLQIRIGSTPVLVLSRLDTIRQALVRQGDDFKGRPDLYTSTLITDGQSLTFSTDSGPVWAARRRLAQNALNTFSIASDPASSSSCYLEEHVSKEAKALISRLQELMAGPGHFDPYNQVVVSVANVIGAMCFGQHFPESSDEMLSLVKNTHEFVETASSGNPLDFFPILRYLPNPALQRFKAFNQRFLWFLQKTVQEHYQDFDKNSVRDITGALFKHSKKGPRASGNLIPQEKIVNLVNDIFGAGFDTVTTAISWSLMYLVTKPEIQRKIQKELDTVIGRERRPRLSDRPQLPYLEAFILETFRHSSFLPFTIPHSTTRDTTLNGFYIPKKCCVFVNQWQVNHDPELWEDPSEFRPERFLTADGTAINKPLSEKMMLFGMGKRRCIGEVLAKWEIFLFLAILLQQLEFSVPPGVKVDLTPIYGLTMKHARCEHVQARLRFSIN
Method in brief: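 Baculovirus/insect-cell microsomes expressing single human CYPs, 1 mg/ml protein, with 50 mM potassium phosphate (pH 7.4) or 100 mM Tris-HCl (pH 7.5). NADPH-generating system: 2 mM NADP⁺, 20 mM glucose 6-phosphate, 2 units/ml G6PDH, 10 mM MgCl₂. [¹⁴C]rivoglitazone at 20 μM, 2 h at 37°C with shaking. Control used insect-cell control supersomes. Stopped with acetonitrile; supernatant concentrated under nitrogen; metabolites analysed by radio-HPLC, LC-MS and LC-MS/MS.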

[3] = target: T3, UDP-glucuronosyltransferase 1A3 (Homo sapiens, UniProt P35503); assay: Activity of human UGT1A3 expressed in microsomes isolated from baculovirus infected insect cell assessed as enzyme-mediated (2S,3S,4S,5R,6R)-6-((1-carboxy-2-(4-((6-methoxy-1-methyl-1H-benzo[d]imidazol-2-yl)methoxy)phenyl)ethylthio)carbonylamino)-3,4,5-trihydroxytetrahydro-2H-pyran-2-carboxylic acid formation at 20 uM after 4 hrs by radio-HPLC/LC-MS/MS analysis in presence of NADPH-generating system/SAM; type: ADME
T3 sequence (P35503 whole entry): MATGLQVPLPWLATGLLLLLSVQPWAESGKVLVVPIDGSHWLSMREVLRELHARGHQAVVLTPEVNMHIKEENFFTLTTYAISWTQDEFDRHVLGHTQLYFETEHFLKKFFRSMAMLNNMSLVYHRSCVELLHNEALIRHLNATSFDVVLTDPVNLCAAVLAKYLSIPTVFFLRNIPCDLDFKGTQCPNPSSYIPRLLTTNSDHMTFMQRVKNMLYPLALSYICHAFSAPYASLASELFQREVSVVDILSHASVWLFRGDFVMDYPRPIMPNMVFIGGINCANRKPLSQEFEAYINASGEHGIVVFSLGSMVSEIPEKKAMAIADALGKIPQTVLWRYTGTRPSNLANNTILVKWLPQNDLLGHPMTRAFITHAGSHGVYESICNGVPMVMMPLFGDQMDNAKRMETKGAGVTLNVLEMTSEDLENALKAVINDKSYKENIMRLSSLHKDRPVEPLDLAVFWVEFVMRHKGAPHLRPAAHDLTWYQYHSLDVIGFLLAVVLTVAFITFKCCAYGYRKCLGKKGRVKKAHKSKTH

In the case of `COc1ccc2nc(COc3ccc(C[14CH]4SC(=O)NC4=O)cc3)n(C)c2c1.Cl` (racemic), the Drug metabolism [1] is reported as “metabolite_detected”, the Drug metabolism [2] is reported as “metabolite_not_detected” and the Drug metabolism (Cytochrome P450 3A4) is reported as “metabolite_detected”. The Drug metabolism (Liver microsome) was “metabolite_not_detected”, the Drug metabolism (Cytochrome P450 2D6) was “metabolite_detected” and the Drug metabolism (Cytochrome P450 1A2) was “metabolite_not_detected”. The Drug metabolism [3] was “metabolite_detected”.
